According to ChEMBL document CHEMBL4840327, “Identification and structure-activity relationship exploration of uracil-based benzoic acid and ester derivatives as novel dipeptidyl Peptidase-4 inhibitors for the treatment of type 2 diabetes mellitus” (Eur J Med Chem, 2021):
One block for each compound: values may come before it.

What was measured:
Dipeptidyl peptidase 4 = Dipeptidyl peptidase 4 (Homo sapiens, UniProt P27487); test: Inhibition of human recombinant DPP4 using Gly-Pro-AMC as substrate preincubated for 15 mins followed by substrate addition and measured for 20 mins by fluorescence based microplate reader assay
[1] = Metabolic stability in ICR mouse liver microsomes assessed as parent compound remaining at 0.1 uM incubated for 60 mins in presence of NADPH by LC-MS/MS analysis; type: ADME, Microsome; conditions: read-out: Stability
In short: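 ICR mouse liver microsomes (1 mg/mL) in 100 mM Tris pH 7.4 with 10 mM MgCl2, preincubated 5 min at 37 °C. Incubated 0–60 min at 37 °C with compound at 0.1 µM final. Quench with ice-cold methanol with 0.5% formic acid, centrifuge, LC-MS/MS. No-microsome controls run; all in duplicate.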

[2] = Half life in Sprague-Dawley rat at 3 mg/kg, iv measured after 48 hrs by LC-MS/MS analysis; type: ADME, organism-based; conditions: in vivo
[3] = Cytotoxicity against human L02 cells assessed as cell viability up to 100 uM measured after 48 hrs by MTT assay relative to control; type: cell-based; conditions: read-out: Activity
In short: (§1)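 Log-phase hepatic LO2 cells seeded at 1 × 10^4 cells/well and exposed to compound or vehicle for 48 h. MTT (5 mg/mL in PBS) added for 4 h at 37 °C, 5% CO2; formazan dissolved in DMSO, absorbance read at 490 nm. Viability given as % of vehicle control; mean ± SD, n = 5.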

[4] = Clearance in Sprague-Dawley rat at 3 mg/kg, iv measured after 48 hrs by LC-MS/MS analysis; type: ADME, organism-based; conditions: in vivo
Dipeptidyl peptidase 8 = Dipeptidyl peptidase 8 (Homo sapiens, UniProt Q6V1X1); test: Inhibition of human recombinant DPP8 using Gly-Pro-AMC as substrate preincubated for 15 mins followed by substrate addition and measured for 20 mins by fluorescence based microplate reader assay
[5] = Cmax in Sprague-Dawley rat at 3 mg/kg, iv measured after 48 hrs by LC-MS/MS analysis; type: ADME, organism-based; parameters: route intravenous, dose 3 mg/kg, time 48 hrs; conditions: in vivo
[6] = AUC (0 to infinity) in Sprague-Dawley rat at 3 mg/kg, iv measured after 48 hrs by LC-MS/MS analysis; type: ADME, organism-based; parameters: route intravenous, time 48 hrs, dose 3 mg/kg; conditions: in vivo
Dipeptidyl peptidase 9 = Dipeptidyl peptidase 9 (Homo sapiens, UniProt Q86TI2); test: Inhibition of human recombinant DPP9 using Gly-Pro-AMC as substrate preincubated for 15 mins followed by substrate addition and measured for 20 mins by fluorescence based microplate reader assay
[7] = Metabolic stability in Sprague-Dawley rat plasma assessed as parent compound remaining at 1 uM incubated for 120 mins by LC-MS/MS analysis; type: ADME, cell-free; conditions: read-out: Stability
In short: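 SD rat plasma incubated with compound for 120 min. Supernatant analysed by LC-MS/MS; remaining % = (C120/C0) × 100. Values come from two independent experiments.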

Mus musculus [8] = test: Antidiabetic activity in C57BL/6 db/db mouse assessed as reduction in blood glucose AUC (0 to 120 mins) at 10 mg/kg, po administered once daily for 4 weeks followed by 12 hrs fasting and subsequent glucose challenge and measured up to 120 mins by glucometer relative to control; type: functional; parameters: scale not given: the % may be the effect or the level left
In short: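 Male db/db mice (10 weeks old), grouped by nonfasting and 12 h fasting glucose and body weight, n = 8 per group, lean littermates as lean control. Oral dosing in water once daily for 4 weeks. Then 12 h fast, oral glucose 1.5 g/kg, glucometer readings at 0, 15, 30, 60 and 120 min.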

Mus musculus [9] = test: Hypoglycemic activity in ICR mouse assessed as reduction in glucose secretion at 10 mg/kg, po via gavage administered as single dose pretreated with compound followed by glucose challenge measured after 120 mins relative to control; type: functional; parameters: scale not given: the % may be the effect or the level left; conditions: 2 h
In short: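 Male ICR mice (6–7 weeks), overnight fasted, n = 8/group. Single gavage dose in water (vehicle: water). Tail-tip blood glucose by glucometer. Oral glucose 3 g/kg given 60 min after treatment (t = 0), and readings taken up to 120 min.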

[10] = target: Dipeptidyl peptidase 4 (Rattus norvegicus) (UniProt P14740); test: In vivo inhibition of DPP4 in Sprague-Dawley rat plasma at 10 mg/kg, po via gavage using Gly-Pro-AMC as substrate measured after 24 hrs relative to control; type: functional, organism-based
In short: (§2)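 Male SD rats (n = 3/group), fasted overnight, gavaged with 10 mg/kg in distilled water or vehicle. Heparinized orbital blood taken at 0–48 h; plasma stored −20 °C. Plasma mixed with 125 µM Gly-Pro-AMC in 100 mM HEPES pH 7.5, 0.1 mg/mL BSA; AMC release followed 10 min at 37 °C (ex 360/em 460 nm). Rate expressed as % of vehicle-sample rate.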

Mus musculus [11] = test: Hypoglycemic activity in overnight fasted C57BL/6 db/db mouse reduction in blood glucose AUC (0 to 120 mins) at 10 mg/kg, po pretreated with compound for 30 mins followed by oral glucose challenge and measured up to 120 mins by glucometer relative to control; type: functional; parameters: scale not given: the % may be the effect or the level left; conditions: time min <=150
In short: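 Male C57BL/6 db/db mice (6–8 weeks, 22 ± 2 g), overnight fasted, n = 6 per group. Oral dosing in water (vehicle: water), then oral glucose 2 g/kg 30 min later. Tail-bleed glucose by glucometer predose and at 0, 15, 30, 60 and 120 min after the load.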

[12] = Clearance in Sprague-Dawley rat at 10 mg/kg, po measured after 48 hrs by LC-MS/MS analysis; type: ADME, organism-based; conditions: in vivo
[13] = AUC (0 to infinity) in Sprague-Dawley rat at 10 mg/kg, po measured after 48 hrs by LC-MS/MS analysis; type: ADME, organism-based; parameters: route oral, dose 10 mg/kg, time 48 hrs; conditions: in vivo
[14] = target: Dipeptidyl peptidase 4 (Rattus norvegicus) (UniProt P14740); test: In vivo inhibition of DPP4 in Sprague-Dawley rat plasma at 10 mg/kg, po via gavage using Gly-Pro-AMC as substrate measured after 30 mins relative to control; type: functional, organism-based; in short: as §2
[15] = target: Dipeptidyl peptidase 4 (Rattus norvegicus) (UniProt P14740); test: In vivo inhibition of DPP4 in Sprague-Dawley rat plasma at 10 mg/kg, po via gavage using Gly-Pro-AMC as substrate measured after 12 hrs relative to control; type: functional, organism-based; in short: as §2
[16] = Half life in Sprague-Dawley rat at 10 mg/kg, po measured after 48 hrs by LC-MS/MS analysis; type: ADME, organism-based; conditions: in vivo
[17] = Cmax in Sprague-Dawley rat at 10 mg/kg, po measured after 48 hrs by LC-MS/MS analysis; type: ADME, organism-based; parameters: route oral, dose 10 mg/kg, time 48 hrs; conditions: in vivo
[18] = Tmax in Sprague-Dawley rat at 10 mg/kg, po measured after 48 hrs by LC-MS/MS analysis; type: ADME, organism-based; conditions: in vivo
[19] = Cytotoxicity against human L02 cells assessed as cell viability at 20 uM measured after 48 hrs by MTT assay relative to control; type: cell-based; conditions: read-out: Activity; in short: as §1

Chain of Dipeptidyl peptidase 4 (Rattus norvegicus) (P14740 whole entry, looked up): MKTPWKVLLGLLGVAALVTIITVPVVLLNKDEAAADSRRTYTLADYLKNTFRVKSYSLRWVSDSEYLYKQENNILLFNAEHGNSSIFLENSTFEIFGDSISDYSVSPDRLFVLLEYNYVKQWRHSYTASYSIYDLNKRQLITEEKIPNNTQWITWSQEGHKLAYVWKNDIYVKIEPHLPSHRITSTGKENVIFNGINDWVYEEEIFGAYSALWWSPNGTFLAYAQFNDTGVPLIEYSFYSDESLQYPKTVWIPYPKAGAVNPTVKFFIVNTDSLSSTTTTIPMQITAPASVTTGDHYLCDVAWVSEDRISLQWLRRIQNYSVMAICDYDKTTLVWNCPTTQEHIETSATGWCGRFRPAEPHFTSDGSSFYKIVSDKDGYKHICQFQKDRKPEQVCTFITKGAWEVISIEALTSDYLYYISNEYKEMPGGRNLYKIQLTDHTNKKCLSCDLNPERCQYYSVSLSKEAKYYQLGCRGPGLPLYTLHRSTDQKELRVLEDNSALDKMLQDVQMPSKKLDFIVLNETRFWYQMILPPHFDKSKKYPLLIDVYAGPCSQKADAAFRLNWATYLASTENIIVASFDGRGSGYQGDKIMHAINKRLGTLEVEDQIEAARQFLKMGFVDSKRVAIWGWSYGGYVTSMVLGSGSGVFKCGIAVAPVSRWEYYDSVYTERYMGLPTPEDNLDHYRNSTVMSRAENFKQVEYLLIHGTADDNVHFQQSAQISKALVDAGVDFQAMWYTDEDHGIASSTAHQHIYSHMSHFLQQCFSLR
Chain of Dipeptidyl peptidase 9 (Q86TI2 whole entry): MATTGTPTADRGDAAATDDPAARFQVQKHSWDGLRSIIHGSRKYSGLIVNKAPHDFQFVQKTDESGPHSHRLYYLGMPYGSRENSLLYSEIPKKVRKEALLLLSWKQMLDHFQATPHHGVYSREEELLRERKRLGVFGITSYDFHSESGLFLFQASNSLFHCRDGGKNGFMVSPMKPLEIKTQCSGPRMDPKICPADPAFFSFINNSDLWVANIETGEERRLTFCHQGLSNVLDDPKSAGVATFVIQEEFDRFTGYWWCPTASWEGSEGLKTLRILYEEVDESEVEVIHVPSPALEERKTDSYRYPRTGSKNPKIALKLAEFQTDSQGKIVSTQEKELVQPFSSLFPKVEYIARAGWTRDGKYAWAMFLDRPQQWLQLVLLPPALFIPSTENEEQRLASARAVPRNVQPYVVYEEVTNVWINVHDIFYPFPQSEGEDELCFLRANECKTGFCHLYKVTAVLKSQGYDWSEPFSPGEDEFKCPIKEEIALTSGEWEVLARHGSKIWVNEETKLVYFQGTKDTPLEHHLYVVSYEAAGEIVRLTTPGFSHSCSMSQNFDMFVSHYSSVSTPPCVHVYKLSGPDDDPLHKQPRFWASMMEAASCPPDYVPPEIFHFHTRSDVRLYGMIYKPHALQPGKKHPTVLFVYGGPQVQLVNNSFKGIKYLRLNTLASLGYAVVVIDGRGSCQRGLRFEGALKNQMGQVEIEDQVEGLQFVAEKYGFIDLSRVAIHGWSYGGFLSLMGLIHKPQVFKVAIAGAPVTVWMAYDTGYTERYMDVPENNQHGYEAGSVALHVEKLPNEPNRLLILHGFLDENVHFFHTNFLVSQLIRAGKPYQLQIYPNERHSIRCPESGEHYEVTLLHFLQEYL
Chain of Dipeptidyl peptidase 8 (Q6V1X1 whole entry): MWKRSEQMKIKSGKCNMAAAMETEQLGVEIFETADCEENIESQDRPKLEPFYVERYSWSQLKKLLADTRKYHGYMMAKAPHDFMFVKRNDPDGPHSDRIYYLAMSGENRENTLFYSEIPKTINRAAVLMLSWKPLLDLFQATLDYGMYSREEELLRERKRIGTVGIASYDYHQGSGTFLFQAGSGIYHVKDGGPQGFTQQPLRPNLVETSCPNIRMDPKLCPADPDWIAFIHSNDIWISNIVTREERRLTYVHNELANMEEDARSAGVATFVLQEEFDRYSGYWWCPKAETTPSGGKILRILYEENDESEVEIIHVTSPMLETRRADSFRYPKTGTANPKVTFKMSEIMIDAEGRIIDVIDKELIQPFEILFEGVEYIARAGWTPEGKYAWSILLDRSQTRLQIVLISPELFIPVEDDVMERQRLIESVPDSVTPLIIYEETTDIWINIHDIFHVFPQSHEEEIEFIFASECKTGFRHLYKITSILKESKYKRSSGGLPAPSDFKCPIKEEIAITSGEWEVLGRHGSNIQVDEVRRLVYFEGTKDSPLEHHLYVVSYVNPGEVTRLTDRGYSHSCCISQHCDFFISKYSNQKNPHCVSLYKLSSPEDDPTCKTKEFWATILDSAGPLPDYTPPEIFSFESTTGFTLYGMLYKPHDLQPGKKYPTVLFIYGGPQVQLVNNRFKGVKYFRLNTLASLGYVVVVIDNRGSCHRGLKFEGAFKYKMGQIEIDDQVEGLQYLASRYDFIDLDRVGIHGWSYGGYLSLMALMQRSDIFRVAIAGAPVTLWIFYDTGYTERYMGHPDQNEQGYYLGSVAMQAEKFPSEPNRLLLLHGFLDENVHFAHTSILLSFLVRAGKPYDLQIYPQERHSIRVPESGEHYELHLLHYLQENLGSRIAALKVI
Chain of Dipeptidyl peptidase 4 (P27487 whole entry): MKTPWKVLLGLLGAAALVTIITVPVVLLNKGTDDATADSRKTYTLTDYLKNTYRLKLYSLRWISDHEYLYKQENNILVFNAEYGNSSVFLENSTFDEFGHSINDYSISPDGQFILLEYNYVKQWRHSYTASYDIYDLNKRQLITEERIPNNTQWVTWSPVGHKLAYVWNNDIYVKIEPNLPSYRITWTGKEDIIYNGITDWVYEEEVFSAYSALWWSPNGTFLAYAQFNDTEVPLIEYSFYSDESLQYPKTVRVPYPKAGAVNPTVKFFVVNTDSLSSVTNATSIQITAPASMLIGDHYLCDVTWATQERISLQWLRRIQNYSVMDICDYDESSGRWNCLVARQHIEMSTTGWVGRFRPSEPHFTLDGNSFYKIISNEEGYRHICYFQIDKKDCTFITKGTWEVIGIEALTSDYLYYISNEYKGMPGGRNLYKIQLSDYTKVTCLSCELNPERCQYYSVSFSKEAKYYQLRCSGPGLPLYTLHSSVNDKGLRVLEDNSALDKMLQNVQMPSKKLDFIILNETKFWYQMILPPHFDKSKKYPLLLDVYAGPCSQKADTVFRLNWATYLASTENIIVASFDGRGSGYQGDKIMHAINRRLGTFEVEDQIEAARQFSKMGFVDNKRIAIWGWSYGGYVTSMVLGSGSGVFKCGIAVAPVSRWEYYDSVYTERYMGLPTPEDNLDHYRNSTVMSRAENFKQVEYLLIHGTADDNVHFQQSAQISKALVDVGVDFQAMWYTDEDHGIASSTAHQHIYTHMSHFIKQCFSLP

SMILES: CC#CCn1c(N2CCC[C@@H](N)C2)cc(=O)n(Cc2cccc(C(=O)O)c2Br)c1=O
IC50 (Dipeptidyl peptidase 4): > 1 µM

SMILES: CC#CCn1c(N2CCC[C@@H](N)C2)cc(=O)n(Cc2cc(C(=O)O)ccc2Cl)c1=O
remaining at 1 h, 0.1 µM [1]: 106%
half-life [2]: 54.6 min
viability at 48 h [3]: > 95%
CL [4]: 64.8 mL/min/kg
IC50 (Dipeptidyl peptidase 8): > 100 µM
Cmax [5]: 25700 ng/mL
AUC [6]: 8272.25 ng·h/mL
IC50 (Dipeptidyl peptidase 9): > 100 µM
remaining at 2 h, 1 µM [7]: 103%

SMILES: CC#CCn1c(N2CCC[C@@H](N)C2)cc(=O)n(Cc2cc(Br)cc(C(=O)OC)c2)c1=O
IC50 (Dipeptidyl peptidase 8): > 100 µM
IC50 (Dipeptidyl peptidase 9): > 100 µM

SMILES: Cn1c(=O)cc(N2CCC[C@@H](N)C2)n(Cc2ccccc2C#N)c1=O [ALOGLIPTIN]
Activity (Mus musculus [8]): 16.7%
Activity (Mus musculus [9]): 12.4%
inhibition [10]: 45%
Activity (Mus musculus [11]): 40.1%

SMILES: CC#CCn1c(N2CCC[C@@H](N)C2)cc(=O)n(Cc2cc(C(=O)OC)ccc2Cl)c1=O
remaining at 1 h, 0.1 µM [1]: 34.4%
viability at 48 h [3]: > 95%
CL/F [12]: 9.17 mL/min/kg
AUC(0-inf) [13]: 26800 ng·h/mL
IC50 (Dipeptidyl peptidase 8): > 100 µM
inhibition [14]: 90%
inhibition [15]: > 70%
half-life [16]: 146 min
Cmax [17]: 3190 ng/mL
IC50 (Dipeptidyl peptidase 9): > 100 µM
Tmax [18]: 22.8 min
remaining at 2 h, 1 µM [7]: 64.1%

SMILES: COc1cccc2c1C(=O)c1c(O)c3c(c(O)c1C2=O)C[C@@](O)(C(=O)CO)C[C@@H]3O[C@H]1C[C@H](N)[C@H](O)[C@H](C)O1 [DOXORUBICIN]
viability at 48 h, 20 µM [19]: 25%

SMILES: CC#CCn1c(N2CCC[C@@H](N)C2)cc(=O)n(Cc2cc(Br)cc(C(=O)O)c2)c1=O
IC50 (Dipeptidyl peptidase 8): > 100 µM
IC50 (Dipeptidyl peptidase 9): > 100 µM

Results, then the compound that gave them:

IC50 (Dipeptidyl peptidase 4): > 1 µM
SMILES: CC#CCn1c(N2CCC[C@@H](N)C2)cc(=O)n(Cc2cccc(C(=O)O)c2F)c1=O

IC50 (Dipeptidyl peptidase 8): > 100 µM
IC50 (Dipeptidyl peptidase 9): > 100 µM
SMILES: CC#CCn1c(N2CCC[C@@H](N)C2)cc(=O)n(Cc2cccc(C(=O)OC)c2Br)c1=O

IC50 (Dipeptidyl peptidase 8): > 100 µM
IC50 (Dipeptidyl peptidase 9): > 100 µM
SMILES: CC#CCn1c(N2CCC[C@@H](N)C2)cc(=O)n(Cc2cccc(C(=O)OC)c2F)c1=O
